In ChEMBL document CHEMBL4622968, “Discovery of [1,2,4]triazolo[4,3-a]pyridines as potent Smoothened inhibitors targeting the Hedgehog pathway with improved antitumor activity in vivo” (Bioorg Med Chem, 2020):
Active and inactive are the calls of the source. The rule behind the calls is not given here.

Key:
T47D = assay: Antiproliferation activity against human T47D cells assessed as reduction in cell viability incubated for 72 hr by MTT assay; type: functional, cell-based
Method in brief: (§1)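 MTT assay. Cells were plated overnight and exposed to a range of concentrations for 72 h. MTT was then added for 4 h and absorbance read at 570 nm. Inhibition% = [(control − compound)/(control − blank)] × 100. IC50 was fitted from the curves. Mean ± S.D. of 3–5 separate experiments. RPMI 1640 + 10% FBS; MCF10A in DMEM/F12 with 5% horse serum, EGF, hydrocortisone, insulin and cholera toxin.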

MDA-MB-231 [1] = assay: Induction of cell cycle arrest in human MDA-MB-231 cells assessed as cell accumulation at G0/G1 phase incubated for 48 hrs by propidium iodide staining-based flow cytometric analysis; type: functional
[2] = Inhibition of hedgehog pathway in mouse NIH/3T3 cells harboring GRE-Luc assessed as inhibition of SAG-induced Hh signaling pathway by dual luciferase reporter gene assay; type: cell-based; conditions: NIH3T3
Method in brief: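 NIH3T3 cells co-transfected with 8×3' Gli-BS-delta51-Luc II firefly reporter and pRL-TK Renilla plasmid; after 24 h treated with compounds plus SAG (pathway activator). Gli luciferase normalized to Renilla (dual-luciferase read-out); IC50 = concentration halving normalized signal; mean ± S.D. of 3–5 separate experiments.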

MCF-10A = assay: Cytotoxicity against human MCF10A cells assessed as cell viability incubated for 72 hrs measured by MTT assay; type: cell-based; method in brief: as §1
MDA-MB-468 [3] = assay: Induction of cell cycle arrest in human MDA-MB-468 cells assessed as cell accumulation at S phase at 14 uM incubated for 48 hrs by propidium iodide staining-based flow cytometric analysis (reference value: 34.20 %); type: functional
Method in brief: (§2)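 Cells were seeded at 1.2×10^5 per well and treated for 48 h (MDA-MB-468: 14, 28, 56 μM). Cells were fixed in 75% ethanol at −20 °C overnight, stained with PI and analysed by flow cytometry. Mean ± S.D. of three independent experiments versus DMSO.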

MDA-MB-468 [4] = assay: Induction of cell cycle arrest in human MDA-MB-468 cells assessed as cell accumulation at G0/G1 phase at 56 uM incubated for 48 hrs by propidium iodide staining-based flow cytometric analysis (reference value: 38.94 %); type: functional; method in brief: as §2
MDA-MB-468 [5] = assay: Induction of cell cycle arrest in human MDA-MB-468 cells assessed as cell accumulation at S phase at 56 uM incubated for 48 hrs by propidium iodide staining-based flow cytometric analysis (reference value: 34.20 %); type: functional; method in brief: as §2
MDA-MB-468 [6] = assay: Induction of apoptosis in human MDA-MB-468 cells assessed as increase in apoptosis incubated for 48 hrs by annexin-V-FITC/PI staining based flow cytometric method; type: functional, cell-based
MDA-MB-231 [7] = assay: Induction of apoptosis in human MDA-MB-231 cells assessed as increase in apoptosis incubated for 48 hrs by annexin-V-FITC/PI staining based flow cytometric method; type: functional, cell-based
MDA-MB-468 [8] = assay: Induction of apoptosis in human MDA-MB-468 cells assessed as late apoptotic cells at 14 uM incubated for 48 hrs by annexin-V-FITC staining based flow cytometric method (reference value: 0.99 %); type: functional
MDA-MB-468 [9] = assay: Induction of apoptosis in human MDA-MB-468 cells assessed as live cells at 14 uM incubated for 48 hrs by annexin-V-FITC staining based flow cytometric method (reference value: 98.5 %); type: functional
MDA-MB-468 [10] = assay: Induction of apoptosis in human MDA-MB-468 cells assessed as early apoptotic cells at 14 uM incubated for 48 hrs by annexin-V-FITC staining based flow cytometric method (reference value: 2.00 %); type: functional
MDA-MB-468 [11] = assay: Induction of apoptosis in human MDA-MB-468 cells assessed as necrotic cells at 28 uM incubated for 48 hrs by annexin-V-FITC staining based flow cytometric method (reference value: 1.52 %); type: functional
MDA-MB-468 [12] = assay: Induction of apoptosis in human MDA-MB-468 cells assessed as late apoptotic cells at 28 uM incubated for 48 hrs by annexin-V-FITC staining based flow cytometric method (reference value: 0.99 %); type: functional
MDA-MB-468 [13] = assay: Induction of apoptosis in human MDA-MB-468 cells assessed as live cells at 28 uM incubated for 48 hrs by annexin-V-FITC staining based flow cytometric method (reference value: 98.5 %); type: functional
MDA-MB-468 [14] = assay: Induction of apoptosis in human MDA-MB-468 cells assessed as necrotic cells at 56 uM incubated for 48 hrs by annexin-V-FITC staining based flow cytometric method (reference value: 1.52 %); type: functional
Protein smoothened = Protein smoothened (Homo sapiens, UniProt Q99835); assay: Binding affinity to recombinant human Smo receptor assessed as association constant at equilibrium by SPR analysis
MDA-MB-468 [15] = assay: Induction of apoptosis in human MDA-MB-468 cells assessed as decrease in Bcl2 protein expression level incubated for 1 hr by Western blot analysis; type: functional, cell-based
MDA-MB-468 [16] = assay: Induction of apoptosis in human MDA-MB-468 cells assessed as increase in Bax protein expression level incubated for 1 hr by Western blot analysis; type: functional, cell-based
Mus musculus = species on record: Mus musculus; assay: Inhibition of SAG-induced hedgehog pathway in mouse NIH/3T3 cells assessed as inhibition of Smo localization to primary cilia pretreated with SAG for 6 hrs followed by incubating for 24 hrs by confocal laser-scanning microscopy; type: cell-based
Method in brief: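 NIH3T3 cells in DMEM + 10% FBS were seeded at 2×10^4 per well on chamber slides for 24 h. They were stimulated with SAG (200 nM) for 6 h, then exposed to compound for 24 h. Cells were fixed in 4% paraformaldehyde and permeabilized with 0.1% Triton. Acetylated α-tubulin and Smo were immunostained and imaged by confocal microscopy.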

MDA-MB-468 [17] = assay: Inhibition of hedgehog pathway in human MDA-MB-468 cells assessed as decrease in Smo protein levels in cilia at 28 uM incubated for 24 hrs by immunostaining based confocal microscopic analysis; type: cell-based
Method in brief: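 MDA-MB-468 cells were treated at 28 μM for 24 h with or without SAG. Cilia were immunostained for acetylated α-tubulin and Smo and imaged by confocal microscopy. Comparisons were made against DMSO and against SAG alone.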

[18] = Acute toxicity in Kunming mouse assessed as mortality at 3453 mg/kg, ig observed for 14 days relative to control; type: organism-based; conditions: in vivo, po, read-out: Activity
Method in brief: (§3)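 Kunming mice, groups of 5 female and 5 male per dose, dosed once by gavage at graded doses; mortality recorded over 14 days as dead/treated and percent. LD50 derived by improved Karber's method: LD50 = lg^-1[xm − i(ΣP − 0.5)], xm log of maximal dose, i log ratio of neighbouring doses; 95% confidence intervals given.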

[19] = Acute toxicity in Kunming mouse assessed as lethality through intragastric administration observed for 14 days; conditions: in vivo, po; method in brief: as §3
[20] = Toxicity in BALB/c mouse xenografted with human MDA-MB-468 cells assessed as body weight at 80 to 100 mg/kg, ig measured every day for 21 day; type: organism-based; conditions: in vivo, po, 504 h
Method in brief: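 Female BALB/c nude mice, 6–8 weeks, given 1.0×10^7 MDA-MB-468 cells s.c. in right posterior flank; at 100 mm3 tumours, randomized into groups of five. Daily gavage at 80 or 100 mg/kg in saline with 0.1% Tween 80, or vehicle alone; body weight recorded daily, tumour volume every 2 days; sacrificed day 21.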

Sequence of Protein smoothened (Q99835 whole entry): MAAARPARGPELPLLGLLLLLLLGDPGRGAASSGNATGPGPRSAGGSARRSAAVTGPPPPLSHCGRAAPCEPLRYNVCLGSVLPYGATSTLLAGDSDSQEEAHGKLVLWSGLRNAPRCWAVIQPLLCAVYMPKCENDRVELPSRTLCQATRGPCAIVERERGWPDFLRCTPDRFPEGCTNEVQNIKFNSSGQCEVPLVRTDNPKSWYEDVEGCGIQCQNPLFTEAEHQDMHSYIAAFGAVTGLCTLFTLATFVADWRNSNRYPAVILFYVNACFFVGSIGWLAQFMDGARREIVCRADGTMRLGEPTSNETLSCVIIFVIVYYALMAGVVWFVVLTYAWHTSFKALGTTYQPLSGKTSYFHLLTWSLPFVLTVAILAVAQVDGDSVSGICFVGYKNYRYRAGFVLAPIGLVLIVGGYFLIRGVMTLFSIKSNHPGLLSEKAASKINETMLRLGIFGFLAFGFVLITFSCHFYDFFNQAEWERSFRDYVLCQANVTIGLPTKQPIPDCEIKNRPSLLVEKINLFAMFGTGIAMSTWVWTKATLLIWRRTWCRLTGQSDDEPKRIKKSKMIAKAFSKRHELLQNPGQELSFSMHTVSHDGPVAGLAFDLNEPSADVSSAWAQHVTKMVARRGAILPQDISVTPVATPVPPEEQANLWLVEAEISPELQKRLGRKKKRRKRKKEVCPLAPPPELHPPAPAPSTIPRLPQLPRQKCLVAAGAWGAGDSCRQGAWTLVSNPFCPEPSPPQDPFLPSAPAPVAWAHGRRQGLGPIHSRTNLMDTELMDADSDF

O=C(Nc1ccc(Cl)c(-c2nnc3c(Cl)cccn23)c1)c1ccc(Cl)nc1Cl
IC50 (T47D): 42.3 µM
Activity (MDA-MB-231 [1]): Dose-dependent effect
IC50 [2]: 0.09 µM
IC50 (MCF-10A): > 100 µM
Activity (MDA-MB-468 [3]): 45%
Activity (MDA-MB-468 [4]): 29%
Activity (MDA-MB-468 [5]): 44%
Activity (MDA-MB-468 [6]): Dose-dependent effect
Activity (MDA-MB-231 [7]): Dose-dependent effect
Activity (MDA-MB-468 [8]): 7.15%
Activity (MDA-MB-468 [9]): 74.84%
Activity (MDA-MB-468 [10]): 8.63%
Activity (MDA-MB-468 [11]): 9.86%
Activity (MDA-MB-468 [12]): 14.6%
Activity (MDA-MB-468 [13]): 67.8%
Activity (MDA-MB-468 [14]): 9.06%
KA (Protein smoothened): 9.71 ×10⁷ /M
Activity (MDA-MB-468 [15]): Active
Activity (MDA-MB-468 [16]): Active
inhibition (Mus musculus): Active
inhibition (MDA-MB-468 [17]): Active
mortality at 336 h [18]: 30%
LD50 at 336 h [19]: 3880 mg/kg
Activity [20]: Non-Toxic
